This note sets out measurements from ChEMBL document CHEMBL4602727, “Lead Optimization of Second-Generation Acridones as Broad-Spectrum Antimalarials” (J Med Chem, 2020).

Holding throughout (type): ADME, organism-based
Data set [1] is described as follows: AUC (0 to last) in ICR mouse liver at 80 mg/kg, po administered as single dose. Further details: dose 80 mg/kg, time 0 - last, route oral.
The nature of data set [2]: AUC (0 to infinity) in ICR mouse liver at 80 mg/kg, po administered as single dose. Further details: dose 80 mg/kg, route oral, time infinity.
Data set [3] in a line: Ratio of AUC (0 to infinity) in ICR mouse liver to plasma at 80 mg/kg, po administered as single dose. Conditions: liver and plasma, read-out: Ratio AUC.
The nature of data set [4]: Apparent volume of distribution in ICR mouse plasma at 80 mg/kg, po administered as single dose. Conditions: read-out: Vz/F. The essentials:
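Male ICR mice, 7 weeks old, 23–28 g, received a single intragastric 80 mg/kg dose in DD water (100 μL/20 g). […] Cmax and Tmax came from the concentration–time curves; t1/2 = ln2/kel; AUC by linear trapezoidal rule extrapolated to infinity; MRT = AUMC/AUC.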

As for `O=c1c2ccc(OCc3ccc(OC(F)(F)F)cc3)cc2[nH]c2cc(F)cc(F)c12`, in data set [1], the AUC(0-t) (as a rule, exposure summed from dosing to a finite time, without extrapolation to infinity) came out at 20400 ng·h/mL.

For the compound `O=c1c2ccc(OCc3cccc(OC(F)(F)F)c3)cc2[nH]c2cc(F)cc(F)c12`, the AUC(0-inf) (as a rule, the area under the concentration-time curve extrapolated to infinity) in data set [2] worked out at 19300 ng·h/mL.

For the compound `O=c1c2ccc(OCc3cccc(C(F)(F)F)c3)cc2[nH]c2cc(F)cc(F)c12`, the AUC(0-t) in data set [1] was found to be 11500 ng·h/mL.

Take `O=c1c2ccc(Oc3ccc(OC(F)(F)F)cc3)cc2[nH]c2cc(Cl)cc(F)c12`: in data set [3], the Kp was determined as 112.

As for `O=c1c2cc(OCc3ccc(OC(F)(F)F)cc3)ccc2[nH]c2cc(F)cc(F)c12`, the Vd/F in data set [4] came to 290 L/kg.
